In ChEMBL document CHEMBL5653631, “A Potent and Selective ULK1 Inhibitor Suppresses Autophagy and Sensitizes Cancer Cells to Nutrient Stress” (iScience, 2018):
Each block holds one compound with its values, some of them ahead of it.

Key:
[1] = target: Serine/threonine-protein kinase SIK2 (Homo sapiens) (UniProt Q9H0K1); assay: Inhibition of human recombinant QIK at 500 nM related to control ULK1
[2] = target: Serine/threonine-protein kinase 25 (Homo sapiens) (UniProt O00506); assay: Inhibition of human recombinant YSK1 at 500 nM in presence of ATP by radiometric assay relative to control
Sequence of Serine/threonine-protein kinase 25 (Homo sapiens) (O00506 whole entry, looked up): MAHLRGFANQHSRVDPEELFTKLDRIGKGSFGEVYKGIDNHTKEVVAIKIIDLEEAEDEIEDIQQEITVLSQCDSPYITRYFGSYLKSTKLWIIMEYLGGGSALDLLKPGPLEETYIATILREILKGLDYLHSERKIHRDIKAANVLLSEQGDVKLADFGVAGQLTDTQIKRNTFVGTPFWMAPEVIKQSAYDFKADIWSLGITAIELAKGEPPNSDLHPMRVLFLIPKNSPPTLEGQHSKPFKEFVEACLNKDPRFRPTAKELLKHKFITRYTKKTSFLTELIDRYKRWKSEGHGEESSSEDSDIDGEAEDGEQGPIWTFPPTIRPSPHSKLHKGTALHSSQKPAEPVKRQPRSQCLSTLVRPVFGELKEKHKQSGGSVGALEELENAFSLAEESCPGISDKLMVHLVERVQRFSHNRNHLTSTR

[3] = target: High affinity nerve growth factor receptor (Homo sapiens) (UniProt P04629); assay: Inhibition of human recombinant TRKA at 500 nM in presence of ATP by radiometric assay relative to control
Sequence of High affinity nerve growth factor receptor (Homo sapiens) (P04629 33-796 limits assumed): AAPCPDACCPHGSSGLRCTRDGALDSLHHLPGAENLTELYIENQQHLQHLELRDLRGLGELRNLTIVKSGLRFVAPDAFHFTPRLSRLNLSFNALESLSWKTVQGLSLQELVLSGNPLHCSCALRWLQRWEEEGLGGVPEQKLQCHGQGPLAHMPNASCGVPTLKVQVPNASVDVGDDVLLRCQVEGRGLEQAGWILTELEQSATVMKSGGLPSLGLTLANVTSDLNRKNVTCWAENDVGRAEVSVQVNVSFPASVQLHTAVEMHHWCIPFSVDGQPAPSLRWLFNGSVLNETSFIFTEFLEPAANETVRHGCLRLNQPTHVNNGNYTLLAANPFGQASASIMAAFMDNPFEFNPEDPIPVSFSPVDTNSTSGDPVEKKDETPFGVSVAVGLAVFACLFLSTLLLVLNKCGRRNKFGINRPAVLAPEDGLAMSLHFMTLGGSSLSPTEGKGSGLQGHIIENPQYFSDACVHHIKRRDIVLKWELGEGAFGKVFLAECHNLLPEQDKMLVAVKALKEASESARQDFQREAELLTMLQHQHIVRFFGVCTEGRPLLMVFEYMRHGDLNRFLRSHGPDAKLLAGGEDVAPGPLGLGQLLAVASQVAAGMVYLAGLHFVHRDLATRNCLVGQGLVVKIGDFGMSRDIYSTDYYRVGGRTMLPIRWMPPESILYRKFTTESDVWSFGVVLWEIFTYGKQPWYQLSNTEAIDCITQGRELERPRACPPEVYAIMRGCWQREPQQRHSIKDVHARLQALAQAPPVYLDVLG

[4] = target: Serine-protein kinase ATM (Homo sapiens) (UniProt Q13315); assay: Inhibition of human recombinant ATM at 500 nM in presence of ATP by radiometric assay relative to control
Summary of the method: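 Panel of 327 recombinant human kinases, each assayed in vitro by radiometric activity assay in duplicate at a single inhibitor concentration per compound, chosen with reference to its ULK1 inhibition. Activity remaining was expressed as percent of vehicle control, and percent inhibition was calculated as 100 minus percent activity remaining.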

[5] = target: Serine/threonine-protein kinase 33 (Homo sapiens) (UniProt Q9BYT3); assay: Inhibition of human recombinant STK33 at 500 nM in presence of ATP by radiometric assay relative to control
Sequence of Serine/threonine-protein kinase 33 (Homo sapiens) (Q9BYT3 whole entry, looked up): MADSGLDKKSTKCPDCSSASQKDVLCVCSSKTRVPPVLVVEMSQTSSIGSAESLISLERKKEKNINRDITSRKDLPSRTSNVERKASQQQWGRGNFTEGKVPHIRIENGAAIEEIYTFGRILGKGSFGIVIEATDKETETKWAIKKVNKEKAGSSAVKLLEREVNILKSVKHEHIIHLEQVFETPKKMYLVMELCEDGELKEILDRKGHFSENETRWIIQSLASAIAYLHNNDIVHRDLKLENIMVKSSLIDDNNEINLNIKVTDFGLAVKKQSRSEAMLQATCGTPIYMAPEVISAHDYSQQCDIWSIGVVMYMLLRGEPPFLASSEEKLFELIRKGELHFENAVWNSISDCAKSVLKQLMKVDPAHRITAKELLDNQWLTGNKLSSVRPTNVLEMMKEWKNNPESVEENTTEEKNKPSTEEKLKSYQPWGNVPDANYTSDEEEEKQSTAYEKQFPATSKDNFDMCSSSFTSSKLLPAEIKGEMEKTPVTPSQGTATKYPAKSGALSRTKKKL

[6] = target: Calcium/calmodulin-dependent protein kinase type II subunit beta (Homo sapiens) (UniProt Q13554); assay: Inhibition of human recombinant CaMK2b at 500 nM related to control ULK1
Sequence of Calcium/calmodulin-dependent protein kinase type II subunit beta (Homo sapiens) (Q13554 whole entry): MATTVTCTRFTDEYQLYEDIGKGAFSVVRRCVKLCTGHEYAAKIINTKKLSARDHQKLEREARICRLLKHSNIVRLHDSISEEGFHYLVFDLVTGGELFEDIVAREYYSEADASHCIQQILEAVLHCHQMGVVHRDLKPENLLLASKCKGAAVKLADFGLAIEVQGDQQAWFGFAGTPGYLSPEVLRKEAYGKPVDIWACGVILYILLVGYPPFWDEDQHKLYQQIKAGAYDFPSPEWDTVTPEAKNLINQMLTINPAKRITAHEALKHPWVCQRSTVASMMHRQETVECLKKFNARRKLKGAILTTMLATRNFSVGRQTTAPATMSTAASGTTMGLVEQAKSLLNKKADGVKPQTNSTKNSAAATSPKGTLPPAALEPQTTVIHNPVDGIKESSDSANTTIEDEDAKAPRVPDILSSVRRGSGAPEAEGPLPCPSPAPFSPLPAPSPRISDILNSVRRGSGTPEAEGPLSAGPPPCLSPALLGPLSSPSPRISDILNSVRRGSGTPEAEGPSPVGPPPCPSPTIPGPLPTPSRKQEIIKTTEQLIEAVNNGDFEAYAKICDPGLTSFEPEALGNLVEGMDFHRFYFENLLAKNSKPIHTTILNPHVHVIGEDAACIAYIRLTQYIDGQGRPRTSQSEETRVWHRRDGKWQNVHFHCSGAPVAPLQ

[7] = target: Death-associated protein kinase 1 (Homo sapiens) (UniProt P53355); assay: Inhibition of human recombinant DAPK1 at 500 nM in presence of ATP by radiometric assay relative to control
[8] = target: T1, Muscle, skeletal receptor tyrosine-protein kinase (Homo sapiens) (UniProt O15146); assay: Inhibition of human recombinant MUSK at 500 nM related to control ULK1
T1 sequence (whole entry): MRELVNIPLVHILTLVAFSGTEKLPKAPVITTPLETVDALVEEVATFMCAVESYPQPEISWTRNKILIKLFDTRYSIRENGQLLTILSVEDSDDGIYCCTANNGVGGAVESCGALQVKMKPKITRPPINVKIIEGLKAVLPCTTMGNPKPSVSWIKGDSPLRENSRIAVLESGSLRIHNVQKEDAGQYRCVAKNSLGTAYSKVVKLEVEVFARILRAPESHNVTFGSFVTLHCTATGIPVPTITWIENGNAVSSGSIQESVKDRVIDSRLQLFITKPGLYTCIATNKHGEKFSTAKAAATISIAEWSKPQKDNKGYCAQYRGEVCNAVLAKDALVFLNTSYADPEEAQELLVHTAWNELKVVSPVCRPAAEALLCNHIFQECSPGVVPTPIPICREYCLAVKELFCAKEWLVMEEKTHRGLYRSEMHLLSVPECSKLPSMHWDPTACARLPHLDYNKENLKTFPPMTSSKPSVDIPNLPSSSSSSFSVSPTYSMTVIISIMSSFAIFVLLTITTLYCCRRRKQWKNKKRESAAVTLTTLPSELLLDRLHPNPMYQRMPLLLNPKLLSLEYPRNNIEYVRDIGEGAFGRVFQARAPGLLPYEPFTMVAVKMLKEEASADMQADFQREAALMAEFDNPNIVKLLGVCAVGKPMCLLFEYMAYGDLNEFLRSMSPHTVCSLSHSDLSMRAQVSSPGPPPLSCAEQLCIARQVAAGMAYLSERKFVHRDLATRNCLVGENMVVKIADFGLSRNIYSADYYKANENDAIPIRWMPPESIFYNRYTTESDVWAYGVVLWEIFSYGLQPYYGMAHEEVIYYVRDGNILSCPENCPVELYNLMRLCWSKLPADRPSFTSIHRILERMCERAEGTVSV

[9] = target: Dual specificity tyrosine-phosphorylation-regulated kinase 1A (Homo sapiens) (UniProt Q13627); assay: Inhibition of human recombinant DYRK1A at 500 nM in presence of ATP by radiometric assay relative to control
[10] = target: High affinity nerve growth factor receptor (Homo sapiens) (UniProt P04629); assay: Inhibition of human recombinant TRKA at 15 nM in presence of ATP by radiometric assay relative to control
[11] = target: Serine/threonine-protein kinase PLK2 (Homo sapiens) (UniProt Q9NYY3); assay: Inhibition of human recombinant PLK2 at 15 nM in presence of ATP by radiometric assay relative to control
[12] = target: Serine/threonine-protein kinase MARK1 (Homo sapiens) (UniProt Q9P0L2); assay: Inhibition of human recombinant MARK1 at 15 nM in presence of ATP by radiometric assay relative to control
Sequence of Serine/threonine-protein kinase MARK1 (Homo sapiens) (Q9P0L2 whole entry, looked up): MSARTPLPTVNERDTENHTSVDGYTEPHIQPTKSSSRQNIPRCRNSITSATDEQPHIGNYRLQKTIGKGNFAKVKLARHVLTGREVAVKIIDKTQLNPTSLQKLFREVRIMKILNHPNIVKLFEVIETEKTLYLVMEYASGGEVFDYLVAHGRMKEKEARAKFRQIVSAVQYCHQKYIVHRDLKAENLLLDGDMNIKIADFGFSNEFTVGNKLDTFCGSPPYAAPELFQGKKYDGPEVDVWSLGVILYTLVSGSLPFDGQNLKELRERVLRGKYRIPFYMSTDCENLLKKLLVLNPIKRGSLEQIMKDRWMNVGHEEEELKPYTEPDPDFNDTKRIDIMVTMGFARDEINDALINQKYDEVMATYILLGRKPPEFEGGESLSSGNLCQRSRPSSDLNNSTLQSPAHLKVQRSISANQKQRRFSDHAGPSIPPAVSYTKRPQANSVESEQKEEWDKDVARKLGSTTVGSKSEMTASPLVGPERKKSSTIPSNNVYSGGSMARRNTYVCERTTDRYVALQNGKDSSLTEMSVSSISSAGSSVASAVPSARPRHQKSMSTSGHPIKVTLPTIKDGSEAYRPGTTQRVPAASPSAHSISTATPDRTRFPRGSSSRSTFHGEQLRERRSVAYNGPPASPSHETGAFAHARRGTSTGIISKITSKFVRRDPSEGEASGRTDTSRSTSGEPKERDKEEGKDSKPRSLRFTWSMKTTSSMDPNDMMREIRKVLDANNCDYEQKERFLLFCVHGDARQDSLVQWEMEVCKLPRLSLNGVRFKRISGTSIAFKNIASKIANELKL

[13] = target: Proto-oncogene tyrosine-protein kinase receptor Ret (Homo sapiens) (UniProt P07949); assay: Inhibition of human recombinant RET at 40 nM related to control ULK1
[14] = target: Ribosomal protein S6 kinase alpha-6 (Homo sapiens) (UniProt Q9UK32); assay: Inhibition of human recombinant RSK4 at 40 nM in presence of ATP by radiometric assay relative to control
[15] = target: Casein kinase I isoform gamma-1 (Homo sapiens) (UniProt Q9HCP0); assay: Inhibition of human recombinant CK1g1 at 40 nM related to control ULK1
Sequence of Casein kinase I isoform gamma-1 (Homo sapiens) (Q9HCP0 whole entry, looked up, canonical isoform): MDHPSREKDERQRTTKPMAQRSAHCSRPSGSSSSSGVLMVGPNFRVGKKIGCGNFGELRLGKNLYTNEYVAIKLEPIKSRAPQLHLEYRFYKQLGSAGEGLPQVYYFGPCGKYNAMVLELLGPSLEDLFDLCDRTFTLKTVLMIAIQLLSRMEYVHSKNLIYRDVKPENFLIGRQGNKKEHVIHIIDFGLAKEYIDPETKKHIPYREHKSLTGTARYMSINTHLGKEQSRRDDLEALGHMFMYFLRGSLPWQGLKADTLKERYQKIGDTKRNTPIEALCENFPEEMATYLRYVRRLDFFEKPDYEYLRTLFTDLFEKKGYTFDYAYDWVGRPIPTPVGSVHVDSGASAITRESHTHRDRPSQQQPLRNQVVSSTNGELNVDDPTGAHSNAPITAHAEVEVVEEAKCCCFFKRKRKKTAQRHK

[16] = target: T2, G protein-coupled receptor kinase 3 (Homo sapiens) (UniProt P35626); assay: Inhibition of human recombinant BARK2 at 40 nM in presence of ATP by radiometric assay relative to control
T2 sequence (whole entry): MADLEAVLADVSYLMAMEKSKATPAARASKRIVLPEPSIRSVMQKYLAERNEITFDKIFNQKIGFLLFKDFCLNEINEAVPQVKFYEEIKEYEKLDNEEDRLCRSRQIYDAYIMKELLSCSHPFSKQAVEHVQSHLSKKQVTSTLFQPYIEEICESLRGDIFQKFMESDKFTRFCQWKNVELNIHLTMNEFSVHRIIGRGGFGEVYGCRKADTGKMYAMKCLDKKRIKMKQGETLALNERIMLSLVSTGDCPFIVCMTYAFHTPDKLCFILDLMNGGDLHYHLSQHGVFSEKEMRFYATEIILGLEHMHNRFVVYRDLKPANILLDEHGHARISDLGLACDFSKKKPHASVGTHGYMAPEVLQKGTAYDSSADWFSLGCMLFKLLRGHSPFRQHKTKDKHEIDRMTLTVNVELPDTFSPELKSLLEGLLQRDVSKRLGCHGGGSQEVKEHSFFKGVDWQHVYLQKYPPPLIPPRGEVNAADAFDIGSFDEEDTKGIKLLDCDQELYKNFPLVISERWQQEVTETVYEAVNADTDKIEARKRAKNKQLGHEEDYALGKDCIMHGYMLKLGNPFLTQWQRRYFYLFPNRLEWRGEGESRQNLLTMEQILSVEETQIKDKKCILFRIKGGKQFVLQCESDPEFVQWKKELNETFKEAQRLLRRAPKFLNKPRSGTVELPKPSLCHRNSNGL
Summary of the method: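 Part of a radiometric in vitro activity panel of 327 recombinant human kinases. Each kinase was tested in duplicate at one inhibitor concentration. Activity remaining was expressed as a percentage of the vehicle control, and percent inhibition was taken as 100 minus that value.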

Sequence of Serine/threonine-protein kinase SIK2 (Homo sapiens) (Q9H0K1 whole entry, looked up): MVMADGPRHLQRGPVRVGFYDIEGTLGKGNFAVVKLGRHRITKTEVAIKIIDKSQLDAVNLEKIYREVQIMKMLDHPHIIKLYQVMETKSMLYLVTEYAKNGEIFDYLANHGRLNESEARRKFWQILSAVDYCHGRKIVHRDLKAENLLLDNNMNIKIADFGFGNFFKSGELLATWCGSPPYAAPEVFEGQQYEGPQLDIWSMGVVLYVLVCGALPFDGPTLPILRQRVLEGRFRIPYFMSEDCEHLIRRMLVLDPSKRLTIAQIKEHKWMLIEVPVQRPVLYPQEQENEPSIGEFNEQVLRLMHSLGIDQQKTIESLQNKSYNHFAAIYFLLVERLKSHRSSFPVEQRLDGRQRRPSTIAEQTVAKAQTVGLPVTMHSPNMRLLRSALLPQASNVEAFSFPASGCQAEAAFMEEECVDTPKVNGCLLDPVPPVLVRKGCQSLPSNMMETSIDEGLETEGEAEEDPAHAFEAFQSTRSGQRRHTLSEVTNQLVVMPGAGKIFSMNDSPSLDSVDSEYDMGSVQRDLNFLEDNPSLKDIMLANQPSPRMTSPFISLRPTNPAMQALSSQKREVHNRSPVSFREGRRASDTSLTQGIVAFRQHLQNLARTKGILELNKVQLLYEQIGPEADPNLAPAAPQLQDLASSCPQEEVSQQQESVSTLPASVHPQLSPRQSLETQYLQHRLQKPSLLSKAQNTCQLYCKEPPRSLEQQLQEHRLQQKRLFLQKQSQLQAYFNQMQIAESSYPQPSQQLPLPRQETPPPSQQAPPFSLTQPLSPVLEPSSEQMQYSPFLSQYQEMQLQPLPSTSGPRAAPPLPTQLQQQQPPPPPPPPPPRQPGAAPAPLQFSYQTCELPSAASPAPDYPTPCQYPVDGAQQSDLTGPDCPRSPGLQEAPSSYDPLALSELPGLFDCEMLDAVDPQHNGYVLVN

fold change (FC) [1]: 0
inhibition [2]: 12%
inhibition [3]: 52%
inhibition [4]: 2%
inhibition [5]: 4%
fold change (FC) [6]: 0
fold change (FC) [8]: 0.46
inhibition [9]: 1%
SMILES: CNC(=O)c1ccccc1Oc1nc(Nc2cc(OC)c(OC)c(OC)c2)ncc1Br
inhibition [7]: 0%

inhibition [10]: 0%
inhibition [11]: 4%
inhibition [12]: 54%
SMILES: CC(C)[C@H](NC(=O)c1cc(-c2cnn3cc(-c4ccc(OCCN5CCCCC5)cc4)cnc23)cs1)C(F)(F)F

fold change (FC) [13]: 0
inhibition [14]: 0%
fold change (FC) [15]: 0
inhibition [16]: 7%
SMILES: O=C(N[C@@H](C1CC1)C(F)(F)F)c1cc(-c2cnn3cc(-c4ccc(F)cc4)cnc23)cs1
